Measured values as given in ChEMBL document CHEMBL1773021, “Virtual screening identification of novel severe acute respiratory syndrome 3C-like protease inhibitors and in vitro confirmation” (Bioorg Med Chem Lett, 2011).
Calls of active or inactive are those of the source. The calls are words filed in the database; no cut-off is given here.

Key:
[1] = biological target: Replicase polyprotein 1ab (Severe acute respiratory syndrome-related coronavirus) (UniProt P0C6X7); test: Inhibition of SARS coronavirus recombinant 3C-like protease expressed in Escherichia coli BL21(DE3) at 100 uM after 18 mins by FRET based assay
[2] = biological target: T1, Replicase polyprotein 1ab (Severe acute respiratory syndrome-related coronavirus, UniProt P0C6X7); test: Inhibition of SARS coronavirus recombinant 3C-like protease expressed in Escherichia coli BL21(DE3) after 30 mins by FRET based assay
[3] = biological target: Replicase polyprotein 1ab (Severe acute respiratory syndrome-related coronavirus) (UniProt P0C6X7); test: Competitive inhibition of SARS coronavirus recombinant 3C-like protease expressed in Escherichia coli BL21(DE3) by Dixon plot analysis
In short: (§1)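 Inhibitor at 0, 20, 30, 40, 50 and 60 μM; substrate at 5, 7.5 and 10 μM. Mode assigned from Lineweaver–Burk and Dixon plots. Km and Ki come from linear regression, with Ki taken from the common x-axis intercept on the Dixon plot.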

[4] = biological target: T1, Replicase polyprotein 1ab; test: Inhibition of SARS coronavirus recombinant 3C-like protease expressed in Escherichia coli BL21(DE3) by Lineweaver-Burk plot analysis; in short: as §1

SMILES	inhibition [1]	IC50 [2]	inhibition [3]	Ki [4]
Nc1nc(CSc2nnc(-c3cccc4ccccc34)n2-c2ccccc2)cs1	58.2%	58.3 µM		
COc1cc(C2C(C(=O)c3ccc(OCC(C)C)cc3C)=C(O)C(=O)N2CCN(C)C)ccc1O (stereo not drawn)	61.4%	62.8 µM		
Cc1nc(C)c(C(=O)C2=C(O)C(=O)N(CCCN3CCOCC3)C2c2cccc([N+](=O)[O-])c2)s1 (stereo not drawn)	49.1%	101 µM		
O=C(CSc1ncnc2c1sc1nc(N3CCOCC3)c3c(c12)CCCC3)NCc1ccco1	53.3%	90.7 µM		
Cc1ccc(C(=O)N/C(=C\c2ccc(-c3cccc([N+](=O)[O-])c3)o2)C(=O)NCCCN(C)C)cc1	82.6%	38.6 µM	Active	9.11 µM
Cc1ccc(C(=O)N/C(=C\c2ccc(-c3ccccc3[N+](=O)[O-])o2)C(=O)NCCCN(C)C)cc1	81.4%	41.4 µM	Active	9.93 µM
COc1cc(/C=N/NC(=O)/C(=C\c2ccccc2)NC(=O)c2ccccc2)cc(OC)c1O	56.1%	77.1 µM		
